Compound activity: PubChem, The Scripps Research Institute Molecular Screening Center
5-HT1A blocker – human 5-HT1a receptor antagonists, primary screen, cell-based, CHO, Ga15 NFAT-bla reporter | CHO 5-HT1a Ga15 NFAT-bla reporter, antagonist mode | inhibition, % at 10 µM | 0.68% of 62,000 active;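 active means inhibition above the mean of all tested compounds plus 3 SD, cut at about 43% in these data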;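 further: receptor stimulated by 5-CT agonist at 100 nM near EC80; beta-lactamase reporter measured by ratiometric fluorescence of a cleavable substrate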
Target sequence (P08908 whole entry, looked up): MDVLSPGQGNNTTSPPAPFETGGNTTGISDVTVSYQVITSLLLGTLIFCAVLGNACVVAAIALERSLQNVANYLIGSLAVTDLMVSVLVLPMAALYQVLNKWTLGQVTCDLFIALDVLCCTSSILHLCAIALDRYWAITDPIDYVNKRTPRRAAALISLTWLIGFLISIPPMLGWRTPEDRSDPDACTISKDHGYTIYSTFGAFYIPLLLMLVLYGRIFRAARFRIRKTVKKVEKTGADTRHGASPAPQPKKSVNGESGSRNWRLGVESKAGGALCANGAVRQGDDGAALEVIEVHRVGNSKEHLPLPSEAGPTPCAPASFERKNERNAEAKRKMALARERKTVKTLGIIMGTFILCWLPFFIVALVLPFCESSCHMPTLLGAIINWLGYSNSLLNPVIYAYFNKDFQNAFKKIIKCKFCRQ
HTR1E agonist – 5-HT1E receptor agonists, primary screen, cell-based, HTS; 0.69% of 65,000 active; 5-hydroxytryptamine receptor 1E (Homo sapiens), P28566; AID 574, 2007; CHO 5-HT1E Ga15 NFAT-bla reporter, FRET; 0% DMSO wells, 100% control agonist wells; activation, % at 6 µM;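 active means activation above a set limit, the screen-wide mean activation plus 3 SD, cut at about 8.5% in these data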;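 further: 100% = positive control agonist at 1 µM giving full maximal response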
HTR1A agonist – human 5-HT1a receptor agonists, primary screen, cell-based, CHO, Ga15 NFAT-bla reporter. 5-hydroxytryptamine receptor 1A (Homo sapiens), P08908. CHO 5-HT1a Ga15 NFAT-bla reporter, FRET ratio; 0% basal, 100% maximal reference agonist. activation, % at 10 µM. 0.56% of 65,000 active;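 active means activation above the screen-wide mean activation plus 3 SD, cut at about 19% in these data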;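 further: 0% = DMSO wells and 100% = 5-CT at EC100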
Jurkat tox 60K – cytotoxicity toward Jurkat T cells, primary screen, cytotoxicity control, cell-based, Jurkat E6.1, 60K MLSMR library | Jurkat E6.1 viability, ATP luminescence, 48 h | inhibition, % at 4 µM | 1.2% of 56,000 active | AID 463, 2006;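 active means inhibition above the mean inhibition of all tested compounds plus 3 SD, cut at about 28% in these data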
5HT1E antag – 5-HT1E receptor antagonists, primary screen, cell-based, HTS | 5-hydroxytryptamine receptor 1E (Homo sapiens), P28566 | CHO 5-HT1E Ga15 NFAT-bla reporter, FRET, antagonist | inhibition, % at 6 µM | 0.99% of 65,000 active;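 active means inhibition above a set limit, the mean inhibition across every tested compound plus 3 SD, cut at about 29% in these data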;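 further: signal is the 460 over 535 nm emission ratio of beta-lactamase substrate; 0% = agonist plus DMSO wells and 100% = wells without agonist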
HEK293 NFkB inh – inhibitors of PMA/ionomycin-induced NF-kB reporter, primary screen, antigen receptor NF-kB inhibitor project, cell-based, HEK-293 luciferase reporter, luminescence | HEK-293 NF-kB luciferase reporter | inhibition, % at 3 µM | 0.21% of 62,000 active | AID 465, 2006;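 active means inhibition above the mean of all tested compounds plus 3 SD, cut at about 40% in these data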;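 further: 0% = stimulated DMSO wells and 100% = 10 µM reference inhibitor 5653914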
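System: NF-kB luciferase reporter HEK-293 cells | Replication: Single test | Control set: DMSO vs reference inhibitor | Evaluation: % inhibition | Schedule: 1 h pretreatment, 16 h stimulation, 37 °C | Probe or stimulus: PMA with ionomycin | Compound dosing: One dose, 3 µM | Detection: Luciferase luminescence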
Numbers without * were called inactive; nt = not tested or not shown. Sampled rows, rich in hits. Any-hit rate of the full collection: about 3.3%.

SMILES	5-HT1A blocker	HTR1E agonist	HTR1A agonist	Jurkat tox 60K	5HT1E antag	HEK293 NFkB inh
O=C(CCN1C(=O)COc2ccccc21)NCCN1CCOCC1	8.2	-1.1	-3.0	4.2	0.0	4.2
O=C(COC(=O)c1ccccc1Oc1ccccc1)NC1CCS(=O)(=O)C1 (configuration not stated)	-13.9	-0.3	0.3	-6.8	3.9	9.6
CC(C)OCCCNC(=O)c1cc2c(=O)n(C)c3ccccc3c2n1C	-2.2	0.9	0.0	6.3	4.2	-3.4
O=C(Cn1cnc2ccccc2c1=O)NCc1ccco1	-2.5	-0.9	0.2	-5.7	-8.0	3.1
COCCCn1c(SCC(=O)n2c(C)c(C)c3ccccc32)nnc1-c1ccoc1C	7.6	-1.1	-1.0	-4.8	2.2	18.3
CCC(C(=O)NC1CCCC1)N(Cc1ccco1)C(=O)Cn1nnc(-c2ccc(C)cc2)n1 (configuration not stated)	19.3	9.0*	-1.6	7.5	4.9	24.4
O=C(CCn1nnc2ccccc21)Nc1nnc(Cc2ccc(F)cc2)s1	6.3	13.4*	-0.5	2.4	3.0	20.1
O=C(O)CCCC(=O)Nc1nc(-c2ccccc2)cs1	6.5	25.9*	-3.8	-4.3	-12.4	-8.3
c1nc(N2CCOCC2)c2c3c(sc2n1)CCCC3	-1.3	0.6	-2.1	-0.4	12.3	12.7
CCOC(=O)NC1(Nc2ccc(Cl)cn2)Oc2ccccc2O1	13.1	-0.1	-2.3	33.0*	7.3	18.3
COC(=O)[C@H](C)NC(=O)Nc1cc(OC)ccc1OC	11.3	-0.2	-5.8	-0.8	0.6	13.2
CCN(C1CCCCC1)S(=O)(=O)c1ccc(S(=O)(=O)NCCc2ccncc2)cc1	-16.2	-0.2	0.5	-0.6	9.8	13.9
CCCCc1nc(SCC(=O)Nc2ccc(S(N)(=O)=O)cc2)n[nH]1	-5.1	13.9*	-1.3	1.3	-0.1	9.0
COc1ccccc1CNC(=O)c1cc2c(=O)n(C)c3ccccc3c2n1C	-0.6	0.6	-1.3	1.9	-8.5	4.4
Cc1cc(C)nc(N2CCC(C(=O)N3CCN(c4cc(Cl)ccc4C)CC3)CC2)n1	16.6	0.0	1.2	-1.2	-8.4	21.9
COc1ccc(CC(=O)Nc2ccc(-c3nnc(-c4ccccc4)o3)cc2)cc1OC	5.9	0.3	1.1	-5.4	19.9	-8.7
COc1cc2c(cc1OC)/C(=C/C#N)NC(C)(C)C2	46.1*	-1.4	-0.7	5.7	43.9*	11.9
N#Cc1nc(COc2ccc(Cl)cc2Cl)oc1N1CCN(c2ccccc2)CC1	57.3*	-1.1	0.1	-5.9	6.7	-0.2
COc1ccc(-c2nnc(NC(=O)c3ccc(S(=O)(=O)N4COCC4(C)C)cc3)o2)cc1	23.7	0.5	0.8	101.3*	0.6	23.7
CCCCn1cnc2c(c1=O)c1nc3ccccc3nc1n2Cc1ccc2c(c1)OCO2	nt	0.3	4.9	nt	-2.5	nt
N#Cc1c(N)nc(SCC(=O)NCc2ccc3c(c2)OCO3)c(C#N)c1-c1cccs1	nt	-1.1	1.6	nt	3.3	nt
CCCCC(CCC(=O)Nc1ccccc1C(=O)OCC)C(=O)O (configuration not stated)	-7.0	0.8	0.5	-4.4	-6.0	8.5
COc1ccc(CC(=O)Nc2cccc(-c3nnc(-c4ccc(C)cc4)o3)c2)cc1OC	-6.1	0.1	-1.3	7.1	33.7*	5.9
CCOC(=O)c1c(-c2ccc(C)o2)csc1NC(=O)COC(=O)c1cccs1	49.5*	1.3	1.8	-1.3	0.5	1.3
CCN1C(=O)c2cccc3c(NC(=O)c4ccc(S(=O)(=O)N5CCOCC5)cc4)ccc1c23	-6.9	-0.1	-2.5	6.9	21.8	12.5
SMILES	5-HT1A blocker	HTR1E agonist	HTR1A agonist	Jurkat tox 60K	5HT1E antag	HEK293 NFkB inh
O=C(Nc1nnc(-c2cccs2)o1)c1cccc(Oc2ccccc2)c1	-0.5	0.7	-1.1	9.6	16.0	6.4
O=C(O)CCC(=O)N1CCN(c2cccc(Cl)c2)CC1	13.3	21.4*	0.0	2.5	4.4	-1.9
Cc1c(-c2ccc(F)cc2)nc(N)c(C#N)c1-c1ccco1	-22.4	0.1	4.1	-3.9	29.0*	14.3
COCCCN(C(C)=O)c1nc(-c2ccc(OC)cc2)cs1	3.7	0.4	0.5	57.0*	11.6	19.8
Cc1ccc(CCNC(=O)Cn2cccc2)cc1	-3.5	-0.7	-2.3	-1.4	3.0	-1.6
O=C(NCc1cccs1)c1nc2c(nnn2Cc2ccccc2Cl)c(=O)[nH]1	-15.1	0.0	0.4	39.8*	-3.2	53.1*
CCCN(CCC)S(=O)(=O)c1ccc(C(=O)Nc2nnc(-c3cc(OC)cc(OC)c3)o2)cc1	2.9	0.4	-0.7	6.2	-7.7	7.6
CCn1c2ccccc2c2nc3ccccc3nc21	-8.9	0.4	0.8	2.1	32.2*	-2.4
CCN(CC)CC(=O)Nc1ccc(-c2nc3cc(NC(=O)CN(CC)CC)ccc3o2)cc1	-6.3	0.4	3.2	7.1	1.2	9.3
Cc1cc(NC(=O)C2CCC2)n(-c2ccccn2)n1	2.3	1.5	2.4	nt	36.1*	5.9
COc1ccc(CC(=O)Nc2cccc(-c3nnc(-c4cccc(C)c4)o3)c2)cc1OC	91.7*	1.7	-0.8	42.8*	80.1*	0.5
Cc1ccc(C(=O)OCc2cn3ccccc3n2)cc1	4.0	-0.1	100.6*	1.0	-5.0	-1.9
CCn1cnc2sc(C(=O)N3CCN(Cc4ccc5c(c4)OCO5)CC3)c(C)c2c1=O	5.2	-0.2	-1.6	3.8	2.8	15.7
COc1ccc(CNc2nc(-c3cccnc3)nn2C(=O)c2cccs2)cc1	36.0	0.3	0.0	-5.0	31.0*	14.7
CCOc1cc(C#N)c(NC(=O)c2cccnc2)cc1OCC	10.0	-0.6	-1.0	72.0*	5.3	35.3
COc1ccc(-c2c3c(=O)n(C)c(=O)n(C)c3cn2-c2cc(OC)ccc2OC)cc1	-1.7	0.3	-1.2	-5.7	9.5	18.0
COc1ccc(Nc2nc(N3CCCC3)nc3ccccc23)c(OC)c1	25.6	0.6	-1.2	27.9*	-6.6	16.0
Cn1c(=O)[nH]c(=O)c2[nH]c(N(Cc3ccccc3)Cc3ccccc3)nc21	-5.9	0.2	2.4	-3.6	28.8*	21.3
COc1ccccc1C(=O)N1CCN(C(=O)c2ccncc2)CC1	5.6	-0.6	0.4	3.2	-7.6	-7.0
COc1ccccc1-c1cc(-c2cc(Cl)ccc2O)n[nH]1	nt	-0.6	2.6	nt	8.1	nt
CCOC(=O)c1ccc(NC(=O)Nc2ccc3c4c(cccc24)C(=O)N3CC)cc1	1.4	-0.1	-2.8	10.0	30.3*	14.2
COc1ccc2cc(CCNC(=O)c3c(-c4ccccc4Cl)noc3C)c(=O)[nH]c2c1	-0.5	1.0	-1.6	-13.6	-10.5	9.3
OC(COc1c(F)cc(Br)cc1F)CN1CCN(c2ccc(F)cc2)CC1 (configuration not stated)	62.7*	1.9	8.6	-3.4	-7.1	1.3
